Assay results published in PMC9801203 (Poultry Science, 2022).
Like-named read-outs stand apart in the source and are kept apart here. Marks after values point to notes of the source that are not given here.

Key:
chicken embryos [1] = assay type: in vivo, Gallus gallus domesticus; conditions: for effect on chick quality (in words): compared with control group; for Early dead embryos: embryos dead up to 7 d of incubation; for Late dead embryos: embryos died after 7 d of incubation; for Hatchability: hatchability of fertile eggs; for BW: hatched chicks; for BW / Chicks quality: Average score of chicks with score <100: mean ± SD; for Chicks quality: Average score of all chicks: maximum score 100, mean ± SD
Outline: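 Hatching eggs in groups of 30 per repetition: one control without puncture, one punctured without injection. A 0.5 mm needle puncture delivered 0.25, 0.50 or 0.75 µg/egg in 50 µL ultrapure water (sonicated, autoclaved 108°C, 3 min); the site was sealed with plaster. Incubation at 37.5–38.5°C and 50–60% RH, turned 45° every 2 h. Candling at days 6 and 18; early deaths ≤7 d. Hatched chicks were weighed and quality-scored (maximum 100).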

[2] = toxin levels in tissues of hatched chicks after in ovo injection; assay type: in vivo, Gallus gallus domesticus; conditions: for Toxin level in heart / Toxin level in kidneys / Toxin level in liver / Toxin level in serum / Toxin level in yolk sac: hatched chicks, mean ± SD; for presence as potential metabolite of OTA and 2’R-OTA in isolated organs: chicks after in ovo injection of OTA or 2’R-OTA
Outline: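 Eggs (30/group) punctured with a 0.5 mm needle, injected with test compound at 0.25, 0.50 or 0.75 µg/egg in 50 µL ultra-pure water, sealed; incubated 37.5–38.5°C, 50–60% RH, turned 45° every 2 h. Hatched chicks decapitated; serum and tissues (200 mg) deconjugated with β-glucuronidase/arylsulfatase overnight at 37°C, acetonitrile-based extraction, ¹³C₂₀-OTA internal standard, HPLC-MS/MS positive mode.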

[3] = test system: chicken embryo fibroblasts cell line SL-29 (ATCC CRL1590); assay: MTT cytotoxicity assay, 48 h exposure; assay type: cell-based, Gallus gallus
Outline: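 SL-29 chicken embryo fibroblasts were grown in DMEM with 5% FBS, 5% tryptose phosphate broth, 2 mM L-glutamine and penicillin/streptomycin at 37°C and 5% CO2. Cells were exposed to a ten-point twofold dilution series for 48 h at 37°C and 5% CO2. MTT (5 mg/mL stock in PBS) was added for 4 h and removed. Formazan was dissolved in DMSO and absorbance read at 510 nm. Samples below 50% were considered toxic.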

[4] = test system: human liver carcinoma cell line HepG2; conditions: HepG2 cells; ref Cramer et al. (2010); cited from earlier work
[5] = humans, calculated; ref Sueck et al. (2019b); cited from earlier work
chicken embryos [6] = conditions: 1 µg/egg, after 9 d of incubation; ref Hassan et al. (2012a); cited from earlier work
[7] = chickens; ref Galtier et al., 1981; cited from earlier work
[8] = pigs; ref Harwig et al., 1983; cited from earlier work
HeLa cells = conditions: acute toxicity, ref Xiao et al., 1996; cited from earlier work
IHKE cells = conditions: cytotoxicity, ref Bittner et al., 2015; cited from earlier work
embryos of Danio rerio = conditions: ref Haq et al., 2016; cited from earlier work
[9] = test system: serum-free cultures of embryonic brains of Tetra SL chick stage 29; conditions: 8-day exposure, embryonic chick brain cultures; ref Bruinink et al. (1998); cited from earlier work
[10] = MTT reduction, SL-29 cells, 48 h exposure

## C[C@@H]1Cc2c(Cl)cc(C(=O)N[C@H](Cc3ccccc3)C(=O)O)c(O)c2C(=O)O1 [2’R-OTA, 2’R-ochratoxin A]
Chicken embryos [1]
  effect on chick quality (in words): did not reduce chick quality
Chicken embryos [1]; in ovo injection 0.25 µg/egg
  Chicks quality: Chicks with score 100: 96.6%^c
  Early dead embryos: 14.4%^bc
  Late dead embryos: 6.6%^b
  Hatchability: 61.1%^b
  BW: 41.83 ± 2.54^a g
  Chicks quality: Average score of all chicks: 98.97 ± 5.57^b
  Chicks quality: Average score of chicks with score <100: 80.00 ± 0.00^a
Chicken embryos [1]; in ovo injection 0.50 µg/egg
  Chicks quality: Chicks with score 100: 68.6%^ab
  Early dead embryos: 15.5%^bc
  Late dead embryos: 4.4%^b
  Hatchability: 58.9%^b
  BW: 41.59 ± 2.91^a g
  Chicks quality: Average score of all chicks: 96.03 ± 8.37^ab
  Chicks quality: Average score of chicks with score <100: 87.36 ± 10.85^a
Chicken embryos [1]; in ovo injection 0.75 µg/egg
  Chicks quality: Chicks with score 100: 70.8%^b
  Early dead embryos: 21.1%^c
  Late dead embryos: 11.1%^c
  Hatchability: 46.7%^b
  BW: 42.43 ± 2.90^a g
  Chicks quality: Average score of all chicks: 94.08 ± 14.62^ab
  Chicks quality: Average score of chicks with score <100: 79.71 ± 21.88^ab
[2]; in ovo injection 0.25 µg/egg
  Toxin level in heart: 0.00 ± 0.00a µg/kg
  Toxin level in kidneys: 1.18 ± 0.07b µg/kg
  Toxin level in liver: 1.11 ± 0.02b µg/kg
  Toxin level in serum: 0.38 ± 0.00 µg·days/kg
  Toxin level in yolk sac: 4.65 ± 0.04b µg/kg
[2]; in ovo injection 0.50 µg/egg
  Toxin level in heart: 0.32 ± 0.02c µg/kg
  Toxin level in kidneys: 1.59 ± 0.07c µg/kg
  Toxin level in liver: 2.81 ± 0.16c µg/kg
  Toxin level in serum: 0.30 ± 0.00c µg/kg
  Toxin level in yolk sac: 7.52 ± 0.26 µg·days/kg
[2]; in ovo injection 0.75 µg/egg
  Toxin level in heart: 0.87 ± 0.02e µg/kg
  Toxin level in kidneys: 5.19 ± 0.14f µg/kg
  Toxin level in liver: 12.68 ± 0.10f µg/kg
  Toxin level in serum: 1.87 ± 0.02f µg/kg
  Toxin level in yolk sac: 19.83 ± 0.63g µg/kg
[3]; [10]
  IC50: 6.54 µM
[4]
  cytotoxic effect relative to OTA: approx. Tenfold lower cytotoxic effect
[5]
  biological half-life: approx. 6 mo

## C[C@@H]1Cc2c(Cl)cc(C(=O)N[C@@H](Cc3ccccc3)C(=O)O)c(O)c2C(=O)O1 [OTA, ochratoxin A]
Chicken embryos [1]
  effect on chick quality (in words): considerably reduced the number of chicks with a score of 100
Chicken embryos [1]; in ovo injection 0.25 µg/egg
  Chicks quality: Chicks with score 100: 82.7%^bc
  Early dead embryos: 12.2%^b
  Late dead embryos: 4.4%^b
  Hatchability: 58.9%^b
  BW: 41.53 ± 3.06^a g
  Chicks quality: Average score of all chicks: 97.02 ± 9.51^b
  Chicks quality: Average score of chicks with score <100: 82.78 ± 17.33^a
Chicken embryos [1]; in ovo injection 0.50 µg/egg
  Early dead embryos: 12.2%^b
  Late dead embryos: 8.9%^b
  Hatchability: 50.0%^ab
  BW: 41.59 ± 3.12^a g
  Chicks quality: Average score of all chicks: 98.77 ± 4.52^b
  Chicks quality: Average score of chicks with score <100: 88.00 ± 9.27^a
Chicken embryos [1]; in ovo injection 0.75 µg/egg
  Chicks quality: Chicks with score 100: 63.3%^a
  Early dead embryos: 31.1%^d
  Late dead embryos: 4.4%^b
  Hatchability: 35.6%^a
  BW: 41.42 ± 3.71^a g
  Chicks quality: Average score of all chicks: 91.03 ± 19.55^a
  Chicks quality: Average score of chicks with score <100: 75.55 ± 26.30^b
[2]; in ovo injection 0.25 µg/egg
  Toxin level in heart: 0.00 ± 0.00a µg/kg
  Toxin level in kidneys: 2.70 ± 0.07 µg·days/kg
  Toxin level in liver: 4.37 ± 0.04 µg·days/kg
  Toxin level in serum: 0.22 ± 0.00b µg/kg
  Toxin level in yolk sac: 7.04 ± 0.08c µg/kg
[2]; in ovo injection 0.50 µg/egg
  Toxin level in heart: 0.25 ± 0.01b µg/kg
  Toxin level in kidneys: 4.56 ± 0.21e µg/kg
  Toxin level in liver: 7.12 ± 0.19e µg/kg
  Toxin level in serum: 0.31 ± 0.00c µg/kg
  Toxin level in yolk sac: 10.43 ± 0.21e µg/kg
[2]; in ovo injection 0.75 µg/egg
  Toxin level in heart: 0.59 ± 0.01 µg·days/kg
  Toxin level in kidneys: 11.83 ± 0.35g µg/kg
  Toxin level in liver: 16.02 ± 0.28g µg/kg
  Toxin level in serum: 0.61 ± 0.01e µg/kg
  Toxin level in yolk sac: 12.40 ± 0.31f µg/kg
[3]; Gallus gallus, Fibroblast, 48 h
  IC50: 0.24 µM
Chicken embryos [6]
  embryo defect: beak hypoplasia: 45%
  embryo defect: beak retrognathism: 12%
  embryo defect: cleft spine: 10%
  embryo defect: exencephaly: 4%
  embryo defect: microphthalmia: 35%
  embryo defect: no eye development: 49%
  embryo defect: nonunited abdominal integuments: 8%
  embryo defect: reduced body weight: 15%
[7]
  half-life: 4.1 h
[5]
  biological half-life: 1 mo
[8]
  order of organs in which the toxin accumulated: kidneys > liver > muscle tissue and fat
HeLa cells
  IC50: 5 µM
IHKE cells
  IC50: 0.5 µM
Embryos of Danio rerio
  teratogenicity and mortality (in words): high OTA teratogenicity

## C[C@@H]1Cc2ccc(C(=O)N[C@@H](Cc3ccccc3)C(=O)O)c(O)c2C(=O)O1 [OTB, ochratoxin B]
[2]
  presence as potential metabolite of OTA and 2’R-OTA in isolated organs: not found in any of the organs tested above the LOD
[3]; [10]
  IC50: 7.96 µM

## C[C@@H]1Cc2c(Cl)cc(C(=O)O)c(O)c2C(=O)O1 [OTα, α-ochratoxin]
[2]
  presence as potential metabolite of OTA and 2’R-OTA in isolated organs: not found in any of the organs tested above the LOD
[3]; [10]
  IC50: 5.26 µM
HeLa cells
  IC50: 560 µM
IHKE cells
  nontoxic up to (concentration): ≥ 50 µM
[9]
  neurotoxic effects not observed up to (concentration): ≥ 15 µM
Embryos of Danio rerio
  teratogenicity and mortality (in words): negligible teratogenicity and mortality
